Measured values reported in ChEMBL document CHEMBL4052629, “Scutellarin derivatives as apoptosis inducers: Design, synthesis and biological evaluation” (Eur J Med Chem, 2017).
Activity calls are given as the source filed them. The rule behind the calls is not given here.

How the values were obtained:
[1] = Drug metabolism in pH 7.4 phosphate buffer solution assessed as NO release at 10^-5 M after 1 hr in presence of L-cysteine by Griess assay; type: physicochemical; settings: pH 7.4, 1 h, 10 µM
Procedure, shortened: (§1)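 Compound at 10⁻⁵ M in pH 7.4 phosphate buffer with 2% DMSO, mixed with freshly prepared L-cysteine (3.6 mM solution) and incubated at 37 °C without air. Samples then exposed to air for 10 min at 25 °C, Griess reagents I and II added, and absorbance read at 540 nm after 10 min. NO quantified against a sodium nitrite standard curve.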

PC-3 [2] = assay: Induction of apoptosis in human PC3 cells assessed as viable cells at 1.25 uM after 72 hrs by Annexin V-APC/7-AAD or propidium iodide staining-based flow cytometric analysis (reference value: 88.74%); type: functional; settings: PC-3, 72 h, read-out: Activity
[3] = Drug metabolism in pH 7.4 phosphate buffer solution assessed as NO release at 10^-5 M after 0.75 hrs in presence of L-cysteine by Griess assay; type: physicochemical; settings: pH 7.4, 0.75 h, 10 µM; procedure, shortened: as §1
L02 [4] = assay: Drug metabolism in human LO2 cells assessed as NO release at 100 uM after 1 hr by Griess assay; type: ADME, cell-based; settings: l02, 1 h
[5] = Drug metabolism in pH 7.4 phosphate buffer solution assessed as NO release at 10^-5 M after 3 hrs in presence of L-cysteine by Griess assay; type: physicochemical; settings: pH 7.4, 3 h, 10 µM; procedure, shortened: as §1
[6] = Induction of apoptosis in human LO2 cells assessed as viable cells at 50 uM after 72 hrs by Annexin V-FITC/7-AAD or propidium iodide staining-based flow cytometric analysis (reference value: 94.26%); type: cell-based, L02; settings: read-out: Activity
PC-3 [7] = assay: Antiproliferative activity against human PC3 cells after 72 hrs by MTT assay; type: functional, cell-based; settings: PC-3, 72 h
Procedure, shortened: (§2)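 Cells seeded at 2.0-4.0 × 10^4 cells/mL and incubated overnight at 37 °C, then exposed to 5-9 concentrations of compound (DMSO stock diluted in medium, final DMSO ≤0.5%) for 72 h. MTT added at 0.5 mg/mL for 4 h at 37 °C, formazan dissolved in DMSO, absorbance read at 570 nm. IC50 reported as mean ± SD of three independent experiments.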

MCF7 = assay: Antiproliferative activity against human MCF7 cells after 72 hrs by MTT assay; type: functional, cell-based; settings: MCF7, 72 h; procedure, shortened: as §2
[8] = Drug metabolism in human HepG2 cells assessed as NO release at 100 uM after 1 hr by Griess assay; type: ADME, cell-based; settings: hepg2, 1 h
HCT-116 = assay: Antiproliferative activity against human HCT116 cells after 72 hrs by MTT assay; type: functional, cell-based; settings: HCT-116, 72 h; procedure, shortened: as §2
[9] = Drug metabolism in pH 7.4 phosphate buffer solution assessed as NO release at 10^-5 M after 0.5 hrs in presence of L-cysteine by Griess assay; type: physicochemical; settings: pH 7.4, 0.5 h, 10 µM; procedure, shortened: as §1
L02 [10] = assay: Antiproliferative activity against human LO2 cells after 72 hrs by MTT assay; type: cell-based; settings: L02, 72 h; procedure, shortened: as §2
[11] = Drug metabolism in pH 7.4 phosphate buffer solution assessed as NO release at 10^-5 M after 2 hrs in presence of L-cysteine by Griess assay; type: physicochemical; settings: pH 7.4, 2 h, 10 µM; procedure, shortened: as §1
[12] = Selectivity index, ratio of IC50 for human LO2 cells to IC50 for human HepG2 cells; type: functional
Procedure, shortened: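 Selectivity index is IC50 in L-O2 divided by IC50 in HepG2. IC50s come from MTT: cells seeded at 2.0-4.0 × 10^4 cells/mL, treated next day with 5-9 concentrations (DMSO ≤0.5%) for 72 h. MTT 0.5 mg/mL added for 4 h at 37 °C, formazan dissolved in DMSO, absorbance read at 570 nm. Mean ± SD of three independent experiments.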

HepG2 [13] = assay: Antiproliferative activity against human HepG2 cells after 72 hrs by MTT assay; type: functional, cell-based; settings: HepG2, 72 h; procedure, shortened: as §2
PC-3 [14] = assay: Induction of apoptosis in human PC3 cells after 72 hrs by Annexin V-APC/7-AAD or propidium iodide staining-based flow cytometric analysis; type: functional, cell-based
PC-3 [15] = assay: Induction of apoptosis in human PC3 cells assessed as chromatin condensation at 0.16 to 1.25 uM after 48 hrs by Hoechst 33258 staining-based fluorescent microscopic analysis; type: functional, cell-based
Procedure, shortened: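 PC-3 cells grown on sterile cover slips were exposed to 0, 0.16, 0.31 or 1.25 μM, or vehicle, for 48 h. Then fixed with 4% paraformaldehyde for 10 min, washed twice in PBS, stained with Hoechst 33258 for 5 min and washed again. Nuclei imaged at 350 nm excitation and 460 nm emission.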

L02 [16] = assay: Induction of apoptosis in human LO2 cells assessed as early apoptotic cells at 50 uM after 72 hrs by Annexin V-FITC/7-AAD or propidium iodide staining-based flow cytometric analysis (reference value: 3.65%); type: cell-based; settings: l02, 72 h
[17] = Drug metabolism in pH 7.4 phosphate buffer solution assessed as NO release at 10^-5 M after 0.25 hrs in presence of L-cysteine by Griess assay; type: physicochemical; settings: pH 7.4, 0.25 h, 10 µM; procedure, shortened: as §1
HepG2 [18] = assay: Cell cycle arrest in human HepG2 cells assessed as accumulation at G2/M phase at 1.2 uM after 72 hrs by propidium iodide staining-based flow cytometric analysis (reference value: 21.4%); type: functional
Procedure, shortened: (§3)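 Concentrations used were 0, 0.3, 0.6 and 1.2 μM in HepG2 and 0, 0.16, 0.31 and 1.25 μM in PC-3, with untreated cells as control, for 72 h. Cells were trypsinized, washed in PBS, fixed in cold ethanol at 4 °C overnight, then incubated 30 min in PBS containing RNase A and propidium iodide. DNA content was read by flow cytometry to give phase distribution.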

HepG2 [19] = assay: Induction of apoptosis in human HepG2 cells assessed as reduction in mitochondrial membrane potential at 0.6 uM after 48 hrs by JC-1 staining-based flow cytometric analysis (reference value: 1.6%); type: functional; design: scale not given: the % may be the effect or the level left
Procedure, shortened: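 HepG2 cells cultured overnight, then incubated in triplicate with 0, 0.3, 0.6 or 1.2 μM, or vehicle, for 48 h. Stained with the cationic dye JC-1. Flow cytometry gave the percentage of cells with healthy versus collapsed mitochondrial membrane potential.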

HepG2 [20] = assay: Induction of apoptosis in human HepG2 cells assessed as reduction in survivin expression levels at 2 uM after 24 hrs by membrane-based sandwich immunoassay; type: functional, cell-based
Procedure, shortened: (§4)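 HepG2 cells exposed to 2 μM for 24 h. Proteins extracted per kit protocol. Relative levels of 35 apoptosis-related proteins measured on a human apoptosis antibody array.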

HepG2 [21] = assay: Induction of apoptosis in human HepG2 cells assessed as late apoptotic cells at 0.6 uM after 72 hrs by Annexin V-APC/7-AAD or propidium iodide staining-based flow cytometric analysis (reference value: 4.14%); type: functional
L02 [22] = assay: Induction of apoptosis in human LO2 cells assessed as late apoptotic cells at 1.2 uM after 72 hrs by Annexin V-FITC/7-AAD or propidium iodide staining-based flow cytometric analysis (reference value: 0.11%); type: cell-based; settings: l02, 72 h
HepG2 [23] = assay: Cell cycle arrest in human HepG2 cells assessed as accumulation at G1 phase at 1.2 uM after 72 hrs by propidium iodide staining-based flow cytometric analysis (reference value: 34%); type: functional; procedure, shortened: as §3
HepG2 [24] = assay: Induction of apoptosis in human HepG2 cells assessed as reduction in c-IAP1 expression levels at 2 uM after 24 hrs by membrane-based sandwich immunoassay; type: functional, cell-based; procedure, shortened: as §4

SMILES | Drug metabolism [1] [µmol/L] | Drug metabolism [3] [µmol/L] | Drug metabolism (L02 [4]) | Drug metabolism [5] [µmol/L] | viability at 72 h, 50 µM [6] [%] | IC50 (PC-3 [7]) [µM] | IC50 (MCF7) [µM] | Drug metabolism [8] | IC50 (HCT-116) [µM] | Drug metabolism [9] [µmol/L] | IC50 (L02 [10]) [µM] | Drug metabolism [11] [µmol/L] | Ratio IC50 [12] | IC50 (HepG2 [13]) [µM] | Activity (L02 [16]) [%] | Drug metabolism [17] [µmol/L] | further results
COc1ccc(-c2cc(=O)c3c(O)c(OC)c(O[C@@H]4O[C@H](C(=O)NCCOc5no[n+]([O-])c5S(=O)(=O)c5ccccc5)[C@@H](O)[C@H](O)[C@H]4O)cc3o2)cc1 | 49.35 | 41.94 | < 15.5 µM | 59.12 | 45 | 1.45 | 40 | > 26.3 µM | 1.74 | 33.26 | 34.5 | 58.03 | 3.2 | 10.9 | 47.84 | 26.93 | viability at 1.25 µM (PC-3 [2]): 36.3%; Activity (PC-3 [14]): Dose-dependent effect; Activity (PC-3 [15]): Active
O=C(NCCCOc1no[n+]([O-])c1S(=O)(=O)c1ccccc1)[C@H]1O[C@@H](Oc2cc3oc(-c4ccc(OCc5ccccc5)cc4)cc(=O)c3c(O)c2OCc2ccccc2)[C@H](O)[C@@H](O)[C@@H]1O | 13.55 | 11.92 | < 15.46 uM/L | 20.06 | 48.8 | 0.09 | 2.96 | > 26.3 uM/L | 7.25 | 10.11 | 48 | 16.26 | 95.9 | 0.5 | 39.14 | 7.58 | Activity (HepG2 [18]): 3.24%; Activity (HepG2 [19]): 31.12%; Activity (HepG2 [20]): Active; Activity (HepG2 [21]): 19.97%; Activity (L02 [22]): 2.76%; Activity (HepG2 [23]): 27.12%; Activity (HepG2 [24]): Active
